Source: ChEMBL document CHEMBL1155120, “Synthesis of 4-oxo-4,7-dihydrofuro[2,3-b]pyridine-5-carboxamides with broad-spectrum human herpesvirus polymerase inhibition” (Bioorg Med Chem Lett, 2008)
In brackets after ≈: the same amount, converted by molar mass.

How the values were obtained:
[1] = Inhibition of HCMV DNA polymerase by scintillation proximity assay; design: species or system Human betaherpesvirus 5
Outline: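 Scintillation proximity assay with purified HCMV DNA polymerase, measuring incorporation of ³H-labelled nucleotide into template-primer. IC50 values are means of at least two experiments, with standard deviation where given.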

Human alphaherpesvirus 1 = test: Antiviral activity against HSV1 KOS by plaque reduction assay; type: functional, organism-based; conditions: Human alphaherpesvirus 1, KOS
Outline: (§1)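 Plaque reduction assays used HCMV Davis strain and HSV-1 KOS strain. IC50 values are means of at least two experiments, with standard deviation where given.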

[2] = Inhibition of human polymerase alpha by scintillation proximity assay
[3] = Inhibition of VZV DNA polymerase by scintillation proximity assay; design: species or system Human alphaherpesvirus 3
[4] = Oral bioavailability in rat; type: ADME, organism-based; conditions: in vivo
Outline: (§2)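 Dosing was intravenous at 5 mg/kg and oral at 15 mg/kg. The vehicle was 80/20 PEG400/0.01 M methanesulfonic acid.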

[5] = Inhibition of human polymerase gamma by scintillation proximity assay
Human betaherpesvirus 5 = test: Antiviral activity against HCMV Davis by plaque reduction assay; type: functional, organism-based; conditions: Human betaherpesvirus 5, Davis; outline: as §1
[6] = Inhibition of human polymerase delta by scintillation proximity assay
[7] = Oral bioavailability in dog; type: ADME, organism-based, Canis lupus familiaris; conditions: in vivo; outline: as §2
[8] = target: T1, DNA polymerase catalytic subunit (Human herpesvirus 1 (strain KOS) (HHV-1) (Human herpes simplex virus1), UniProt P04292); test: Inhibition of HSV1 DNA polymerase by scintillation proximity assay; design: species or system Human alphaherpesvirus 1
T1 sequence (P04292 whole entry): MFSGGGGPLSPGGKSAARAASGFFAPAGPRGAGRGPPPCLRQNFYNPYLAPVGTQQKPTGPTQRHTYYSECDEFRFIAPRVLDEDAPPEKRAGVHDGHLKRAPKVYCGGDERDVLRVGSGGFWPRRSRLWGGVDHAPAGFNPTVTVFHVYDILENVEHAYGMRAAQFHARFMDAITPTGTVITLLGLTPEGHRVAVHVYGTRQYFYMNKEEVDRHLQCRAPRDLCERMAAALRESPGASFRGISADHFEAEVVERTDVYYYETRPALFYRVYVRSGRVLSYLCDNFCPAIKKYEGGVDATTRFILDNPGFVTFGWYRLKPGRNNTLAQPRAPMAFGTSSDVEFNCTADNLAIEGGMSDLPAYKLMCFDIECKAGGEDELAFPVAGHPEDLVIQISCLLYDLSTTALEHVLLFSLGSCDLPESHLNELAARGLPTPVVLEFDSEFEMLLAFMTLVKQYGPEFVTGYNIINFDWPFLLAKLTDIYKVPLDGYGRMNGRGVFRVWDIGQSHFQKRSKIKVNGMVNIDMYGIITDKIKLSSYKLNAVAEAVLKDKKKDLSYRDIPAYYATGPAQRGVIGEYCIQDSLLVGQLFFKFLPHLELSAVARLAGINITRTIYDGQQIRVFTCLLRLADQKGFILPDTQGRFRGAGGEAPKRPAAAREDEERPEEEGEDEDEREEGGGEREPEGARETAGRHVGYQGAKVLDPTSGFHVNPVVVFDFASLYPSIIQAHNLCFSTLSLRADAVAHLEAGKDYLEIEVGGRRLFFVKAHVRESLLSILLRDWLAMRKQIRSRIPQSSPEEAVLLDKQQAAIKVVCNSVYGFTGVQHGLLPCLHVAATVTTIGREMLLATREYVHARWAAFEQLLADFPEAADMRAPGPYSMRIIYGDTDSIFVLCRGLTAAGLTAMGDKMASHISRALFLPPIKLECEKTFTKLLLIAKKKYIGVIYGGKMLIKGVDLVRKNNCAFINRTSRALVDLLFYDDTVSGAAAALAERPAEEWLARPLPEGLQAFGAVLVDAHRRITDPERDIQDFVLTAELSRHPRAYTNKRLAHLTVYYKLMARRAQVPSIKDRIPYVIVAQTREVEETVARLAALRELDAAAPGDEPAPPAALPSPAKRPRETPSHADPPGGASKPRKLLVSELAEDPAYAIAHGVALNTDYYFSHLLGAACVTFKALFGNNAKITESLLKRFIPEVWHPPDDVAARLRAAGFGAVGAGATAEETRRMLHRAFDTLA

Human alphaherpesvirus 3 = test: Antiviral activity against VZV Webster by plaque reduction assay; type: functional, organism-based; conditions: Human alphaherpesvirus 3, Webster
[9] = Aqueous solubility of the compound; type: physicochemical
Human gammaherpesvirus 4 = test: Antiviral activity against EBV lytic replication in GG68 cells after 72 hrs by Southern blot analysis; type: functional, organism-based; conditions: human gammaherpesvirus 4, GG68, 72 h
[10] = Cytotoxicity against HFF cells after 3 days by neutral red dye uptake assay; type: cell-based; conditions: human
Outline: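 Uninfected, replicating HFF cells were seeded as subconfluent monolayers and exposed to compound for 3 days.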

In the case of `CN(Cc1cc2c(=O)c(C(=O)NCc3ccc(Cl)cc3)cn(CCc3ccccc3)c2o1)C[C@@H](O)c1ccco1`, the IC50 [1] is reported as 690 nM.

Work on `CN(Cc1cc2c(=O)c(C(=O)NCc3ccc(Cl)cc3)cn(-c3ccccc3)c2o1)C[C@@H](O)c1ccco1` yielded an IC50 [1] of 830 nM.

For `Cc1ccc(CNC(=O)c2cn(C)c3oc(CN(C)C[C@@H](O)c4ccco4)cc3c2=O)cc1`, the IC50 [1] was 3140 nM.

Work on `CN(Cc1cc2c(=O)c(C(=O)NCc3ccc(Cl)cc3)cn(C)c2o1)C[C@@H](O)c1ccco1` yielded an IC50 (Human alphaherpesvirus 1) of 4300 nM, an IC50 [2] of over 20000 nM and an IC50 [3] of 78 nM. For the same compound, the bioavailability [4] was 67%, the IC50 [1] was 76 nM and the IC50 [5] was over 20000 nM. It also gave an IC50 (Human betaherpesvirus 5) of 26 nM, an IC50 [6] of over 20000 nM and a bioavailability [7] of 76%. The IC50 [8] was 220 nM, the IC50 (Human alphaherpesvirus 3) was 20 nM and the solubility [9] was 60 µM (≈ 28.2 µg/mL). For the same compound, the IC50 (Human gammaherpesvirus 4) was 400 nM and the CC50 at 72 h [10] was over 100000 nM.

`CN(Cc1cc2c(=O)c(C(=O)NCc3ccc(Cl)cc3)cn(C)c2o1)C[C@@H](O)c1cnccn1` showed an IC50 [1] of 220 nM and an IC50 (Human betaherpesvirus 5) of 28 nM.

`CN(Cc1cc2c(=O)c(C(=O)NCc3ccc(F)c(F)c3)cn(C)c2o1)C[C@@H](O)c1ccco1` showed an IC50 [1] of 1020 nM.

For `CN(Cc1cc2c(=O)c(C(=O)NCc3ccc(C(F)(F)F)cc3)cn(C)c2o1)C[C@@H](O)c1ccco1`, the IC50 [1] was 6450 nM.

Work on `Nc1nc(O)c2ncn(COC(CO)CO)c2n1` [GANCICLOVIR] yielded a CC50 at 72 h [10] of over 100000 nM.

Work on `CN(Cc1cc2c(=O)c(C(=O)NCc3ccc(Cl)cc3)cn(C)c2o1)C[C@@H](O)c1ccccn1` yielded an IC50 (Human alphaherpesvirus 1) of 5400 nM, an IC50 [2] of over 20000 nM and an IC50 [3] of 100 nM. For the same compound, the IC50 [1] was 220 nM, the IC50 [5] was over 20000 nM and the IC50 (Human betaherpesvirus 5) was 170 nM. It also gave an IC50 [6] of over 20000 nM, an IC50 [8] of 350 nM and an IC50 (Human alphaherpesvirus 3) of 90 nM. The CC50 at 72 h [10] was over 100000 nM.

For `CCN(CC)CCn1cc(C(=O)NCc2ccc(Cl)cc2)c(=O)c2cc(CN(C)C[C@@H](O)c3ccco3)oc21`, the IC50 [1] was 3920 nM.

In the case of `CN(Cc1cc2c(=O)c(C(=O)NCc3ccc(Cl)cc3)cn(C3CC3)c2o1)C[C@@H](O)c1ccco1`, the IC50 [1] is reported as 420 nM and the IC50 (Human betaherpesvirus 5) is reported as 1200 nM.

Work on `CN(Cc1cc2c(=O)c(C(=O)NCc3ccc(F)cc3)cn(C)c2o1)C[C@@H](O)c1ccco1` yielded an IC50 [1] of 610 nM.

Work on `CCCn1cc(C(=O)NCc2ccc(Cl)cc2)c(=O)c2cc(CN(C)C[C@@H](O)c3ccco3)oc21` yielded an IC50 [1] of 1120 nM.

`CN(Cc1cc2c(=O)c(C(=O)NCc3ccc(Cl)cc3)cn(C)c2s1)C[C@@H](O)c1ccccn1` gave an IC50 (Human gammaherpesvirus 4) of 200 nM.

`CN(Cc1cc2c(=O)c(C(=O)NCc3ccc(Cl)cc3)cn(-c3ccccn3)c2o1)C[C@@H](O)c1ccco1` showed an IC50 [1] of 140 nM and an IC50 (Human betaherpesvirus 5) of 50 nM.

`CN(Cc1cc2c(=O)c(C(=O)NCc3ccccc3)cn(C)c2o1)C[C@@H](O)c1ccco1` gave an IC50 [1] of 11400 nM.

For `O=C(O)P(=O)(O)O` [FOSCARNET], the IC50 [5] was under 280 nM.

With `CN(Cc1cc2c(=O)c(C(=O)NCc3ccc(Br)cc3)cn(C)c2o1)C[C@@H](O)c1ccco1` the IC50 [1] was 340 nM.

For `Nc1nc2c(ncn2COCCO)c(=O)[nH]1` [ACYCLOVIR], the IC50 (Human betaherpesvirus 5) was over 20000 nM and the CC50 at 72 h [10] was over 100000 nM.

For `CCn1cc(C(=O)NCc2ccc(Cl)cc2)c(=O)c2cc(CN(C)C[C@@H](O)c3ccco3)oc21`, the IC50 [1] was 510 nM and the IC50 (Human betaherpesvirus 5) was 700 nM.

With `CN(Cc1cc2c(=O)c(C(=O)NCc3ccc(Cl)cc3)cn(C)c2o1)C[C@@H](O)c1ncccn1` the IC50 [1] was 170 nM and the IC50 (Human betaherpesvirus 5) was 360 nM.
